13 compounds from ChEMBL document CHEMBL4145581, “Piperidine Alkaloids with Diverse Skeletons from Anacyclus pyrethrum” (J Nat Prod, 2018) can be followed below.

The experiment addresses T1, Menin (Homo sapiens) (UniProt O00255).
T1 sequence (whole entry): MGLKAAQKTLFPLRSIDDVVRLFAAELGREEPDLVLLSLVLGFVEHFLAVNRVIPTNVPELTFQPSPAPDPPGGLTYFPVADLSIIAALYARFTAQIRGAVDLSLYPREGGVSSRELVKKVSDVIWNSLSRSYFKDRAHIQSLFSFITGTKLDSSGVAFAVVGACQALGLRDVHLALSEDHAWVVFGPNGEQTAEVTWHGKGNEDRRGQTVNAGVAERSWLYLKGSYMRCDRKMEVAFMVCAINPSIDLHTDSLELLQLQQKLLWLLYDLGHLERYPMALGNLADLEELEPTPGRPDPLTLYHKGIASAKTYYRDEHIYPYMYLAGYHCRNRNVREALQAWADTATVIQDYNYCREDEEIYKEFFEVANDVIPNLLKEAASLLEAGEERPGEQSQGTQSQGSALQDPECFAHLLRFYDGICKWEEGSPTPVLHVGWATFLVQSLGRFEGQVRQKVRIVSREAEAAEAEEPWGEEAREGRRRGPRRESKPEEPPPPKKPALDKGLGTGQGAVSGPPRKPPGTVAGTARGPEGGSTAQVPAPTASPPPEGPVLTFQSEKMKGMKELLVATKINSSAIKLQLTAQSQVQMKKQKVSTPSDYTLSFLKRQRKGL
Description: Inhibition of FITC-labelled MLL1 binding to menin (unknown origin) at 20 uM after 120 mins by fluorescence polarization method relative to control. The method, boiled down:
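Menin–MLL1 protein–protein interaction inhibition assay with fluorescence polarization read-out on a plate reader. MI-2-2 served as the positive control.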
A general note: Fluorescence polarisation rises when a labelled molecule tumbles more slowly, as on binding a larger partner.

In turn, `CC1(C)CC(C2OC2(C)C)=CC(=O)N1` (stereo not drawn) yielded an inhibition of less than 50%. Compound `CC1(C)CC2=NC(C)(C)C3=NC(C)(C)CC3(O)C2=N1` (stereo not drawn) returned an inhibition of less than 50%. The result for `CC1=C2C3=C(C)C(=O)C(C)(C)N=C3C[C@@]2(C)CC(C)(C)N1` reads less than 50%. The result for `CC(=O)NC(C)(C)CC1=C[C@@]2(C)C(=O)C(C)(C)NC(C)=C2C1=O` reads less than 50%.

The compound `CC(=O)NC(C)(C)[C@H]1C(=O)C2=CC(C)(C)NC(C)=C2C(=O)[C@@H]1C` yielded an inhibition of less than 50%. With `CC1=C2C(=O)C3=CC(C)(C)N=C4CC(C)(C)C[C@@]2(CC(C)(C)N1)[C@]34O`, the inhibition was less than 50%. `CC1=CC(C)(C)NC1=O` displayed an inhibition of less than 50%.

The compound `CC(=O)NC(C)(C)C[C@@]1(O)C(=O)C2=C(C)NC(C)(C)C(=O)C2(C)[C@H]1O` (stereo partly drawn) showed an inhibition of less than 50%. In turn, `CC1=C2NC(C)(C)CC2=NC(C)(C)C1=O` had an inhibition of less than 50%.

Compound `CC(=O)NC(C)(C)C1C=C2CC(C)(C)NC(C)=C2C(=O)C1C` (stereo not drawn) showed an inhibition of less than 50%. Turning to `CC1=CC(=O)NC(C)(C)C1`, the inhibition is less than 50%. On to `CC1(C)CC2=NC(C)(C)C(=O)C(C(C)(C)O)=C2N1`, for which the inhibition was less than 50%. Turning to `CC(=O)NC(C)(C)[C@H]1C(=O)C2=CC(C)(C)NC(C)=C2C(=O)[C@@H]1C=C(C)C`, the inhibition was less than 50%.

As usually defined, the inhibition is the change of the read-out against control, counted positive when it falls. Low readings indicate a weak effect, high ones a strong effect.
